Assay results from ChEMBL document CHEMBL3877303 (J Med Chem, 2017).
pIC50: −log10 of the molar value. The source made the active and inactive calls. The rule behind the calls is not given here.

Key:
[1] = Cell cycle arrest in human GIST882 cells assessed as accumulation at G0/G1 phase at 1 uM after 48 hrs by propidium iodide/RNase staining based flow cytometry; type: functional
Method in brief: (§1)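 Cells were exposed to serially diluted compound, then fixed in cold 70% ethanol overnight at -20 °C. They were stained with PI/RNase buffer for DNA-content cell-cycle analysis.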

[2] = Cell cycle arrest in human MEG01 cells assessed as accumulation at G0/G1 phase at 1 uM after 24 hrs by propidium iodide/RNase staining based flow cytometry; type: functional; details: MEG-01; method in brief: as §1
[3] = biological target: T1, Mast/stem cell growth factor receptor Kit (Homo sapiens, UniProt P10721); details: GISTT1, 1 uM
T1 sequence (P10721 whole entry): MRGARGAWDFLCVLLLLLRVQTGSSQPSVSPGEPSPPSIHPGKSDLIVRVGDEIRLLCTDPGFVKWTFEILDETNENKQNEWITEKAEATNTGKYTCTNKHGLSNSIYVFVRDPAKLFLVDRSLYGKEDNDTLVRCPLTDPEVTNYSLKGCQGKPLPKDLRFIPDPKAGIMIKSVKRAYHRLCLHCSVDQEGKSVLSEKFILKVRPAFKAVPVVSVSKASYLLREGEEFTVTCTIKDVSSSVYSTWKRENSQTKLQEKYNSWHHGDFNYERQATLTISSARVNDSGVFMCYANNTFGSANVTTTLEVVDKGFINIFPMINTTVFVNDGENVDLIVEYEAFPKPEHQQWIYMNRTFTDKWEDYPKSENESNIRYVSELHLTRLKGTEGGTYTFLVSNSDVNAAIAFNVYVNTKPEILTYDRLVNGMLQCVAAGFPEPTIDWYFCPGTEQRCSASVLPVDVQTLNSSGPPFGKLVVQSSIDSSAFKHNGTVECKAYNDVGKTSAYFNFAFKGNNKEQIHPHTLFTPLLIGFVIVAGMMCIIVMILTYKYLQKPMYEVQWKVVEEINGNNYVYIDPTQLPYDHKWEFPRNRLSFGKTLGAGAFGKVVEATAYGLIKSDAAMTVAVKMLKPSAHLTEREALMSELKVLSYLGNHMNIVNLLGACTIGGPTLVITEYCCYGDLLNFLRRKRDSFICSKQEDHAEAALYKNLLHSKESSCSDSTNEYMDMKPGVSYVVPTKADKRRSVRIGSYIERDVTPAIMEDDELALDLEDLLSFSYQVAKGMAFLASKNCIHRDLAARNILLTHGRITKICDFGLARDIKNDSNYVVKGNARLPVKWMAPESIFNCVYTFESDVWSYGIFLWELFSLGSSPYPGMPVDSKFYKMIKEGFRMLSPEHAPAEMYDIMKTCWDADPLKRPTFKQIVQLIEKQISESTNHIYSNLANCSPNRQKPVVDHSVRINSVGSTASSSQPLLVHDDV

[4] = biological target: T1, Mast/stem cell growth factor receptor Kit; details: 1 uM
[5] = AUC (0 to t) in Sprague-Dawley rat at 10 mg/kg, po; type: ADME, organism-based; details: in vivo
Method in brief: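 Male Sprague-Dawley rats aged six to eight weeks were fasted overnight and then dosed iv or orally. Blood (~0.2 mL) was drawn from the jugular vein into heparin and kept on ice. Sampling was at 1 min to 8 h for iv and 5 min to 24 h for oral. Plasma was separated by centrifugation at 2-8 °C and stored at -80 °C until analysis.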

[6] = biological target: BCR/ABL p210 fusion protein (Homo sapiens, UniProt A1Z199); test: Inhibition of BCR/ABL p210 fusion protein mediated signaling pathways assessed as reduction in Stat5 phosphorylation at Y694 in human MEG01 cells at 0.01 to 3 uM measured after 2 hrs by immunoblotting; type: cell-based; details: MEG-01
BCR/ABL p210 fusion protein, sequence (A1Z199 1-97): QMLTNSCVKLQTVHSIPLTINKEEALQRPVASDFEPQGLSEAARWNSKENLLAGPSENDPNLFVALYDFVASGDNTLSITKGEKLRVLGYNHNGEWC
Method in brief: (§2)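 After an ice-cold PBS wash, cells were lysed in RIPA buffer (50 mM Tris pH 8.0) with protease and phosphatase inhibitors, and protein was quantified by BCA. Lysates were run on SDS-PAGE, transferred to PVDF and blocked in 5% milk/TBST. Phospho- and total proteins were probed by immunoblot with ECL detection; β-actin served as loading control.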

K562 [7] = test: Induction of apoptosis in human K562 cells assessed as cleavage of PARP at 0.1 to 3 uM by Western blot analysis; type: functional, cell-based
Method in brief: (§3)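 Cells were treated with DMSO or serially diluted compound for the indicated periods. They were washed in ice-cold PBS and lysed in RIPA buffer with protease/phosphatase inhibitors, and protein was quantified by BCA. Lysates were resolved by SDS-PAGE, transferred to PVDF and blocked in 5% milk/TBST. Blots were probed for PARP and caspase-3, with β-actin as loading control, and detected by ECL.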

K562 [8] = test: Anticancer activity against human K562 cells xenografted in nu/nu mouse assessed as reduction in tumor progression administered daily via oral gavage measured 28 days post compound treatment; type: functional, cell-based
Method in brief: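 Female nu/nu mice received ten million K562 cells subcutaneously in the right flank, in PBS mixed 1:1 with Matrigel. Daily oral gavage began at 200-400 mm³ tumor size, with 4 or 5 mice per group. Dosing was 25, 50 or 100 mg/kg/d or vehicle (0.5% methylcellulose/0.4% Tween80) for 28 days. Body weight and tumor size were normalized to initial values, and final tumor weight was recorded. Data are mean ± SEM.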

MEG-01 = test: Induction of apoptosis in human MEG01 cells assessed as cleavage of PARP at 0.1 to 3 uM by Western blot analysis; type: functional, cell-based; method in brief: as §3
GISTT1 = test: Anticancer activity against human GISTT1 cells xenografted in nu/nu mouse assessed as tumor growth inhibition administered daily via oral gavage measured 21 days post compound treatment
[9] = system: Mast/stem cell growth factor receptor Kit (Homo sapiens), P10721 [V654A]; test: Inhibition of Tel-fused c-KIT V654A mutant (unknown origin) expressed in BAF3 cells assessed as growth inhibition measured after 72 hrs by CellTiter-Glo or CCK8 assay; type: cell-based
Mast/stem cell growth factor receptor Kit (Homo sapiens), P10721 [V654A], sequence (P10721 whole entry V654A, the tested form may be a part): as the sequence (P10721 whole entry) above, with V654A counted along it
Method in brief: (§4)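 BaF3 lines were made by retroviral transduction with kinase-fusion MSCV vectors packaged in HEK293T cells. Cells were selected with puromycin for 48 h, then selected again without IL-3 so growth depends on the introduced kinase. […] They were seeded at 1 to 2.5×10^4 cells/mL with compound dilutions and incubated 72 h. Viability was read by CellTiter-Glo luminescence or CCK-8 absorbance (450/655 nm), normalized to DMSO control; GI50 was curve-fitted from triplicate tests.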

[10] = biological target: Epithelial discoidin domain-containing receptor 1 (Homo sapiens, UniProt Q08345); test: Inhibition of human GST-tagged DDR1 cytoplasmic domain expressed in baculovirus expression system assessed as residual activity at 1 uM by KINOMEscan binding assay relative to control
Epithelial discoidin domain-containing receptor 1, sequence (Q08345 whole entry, the tested form may be a part): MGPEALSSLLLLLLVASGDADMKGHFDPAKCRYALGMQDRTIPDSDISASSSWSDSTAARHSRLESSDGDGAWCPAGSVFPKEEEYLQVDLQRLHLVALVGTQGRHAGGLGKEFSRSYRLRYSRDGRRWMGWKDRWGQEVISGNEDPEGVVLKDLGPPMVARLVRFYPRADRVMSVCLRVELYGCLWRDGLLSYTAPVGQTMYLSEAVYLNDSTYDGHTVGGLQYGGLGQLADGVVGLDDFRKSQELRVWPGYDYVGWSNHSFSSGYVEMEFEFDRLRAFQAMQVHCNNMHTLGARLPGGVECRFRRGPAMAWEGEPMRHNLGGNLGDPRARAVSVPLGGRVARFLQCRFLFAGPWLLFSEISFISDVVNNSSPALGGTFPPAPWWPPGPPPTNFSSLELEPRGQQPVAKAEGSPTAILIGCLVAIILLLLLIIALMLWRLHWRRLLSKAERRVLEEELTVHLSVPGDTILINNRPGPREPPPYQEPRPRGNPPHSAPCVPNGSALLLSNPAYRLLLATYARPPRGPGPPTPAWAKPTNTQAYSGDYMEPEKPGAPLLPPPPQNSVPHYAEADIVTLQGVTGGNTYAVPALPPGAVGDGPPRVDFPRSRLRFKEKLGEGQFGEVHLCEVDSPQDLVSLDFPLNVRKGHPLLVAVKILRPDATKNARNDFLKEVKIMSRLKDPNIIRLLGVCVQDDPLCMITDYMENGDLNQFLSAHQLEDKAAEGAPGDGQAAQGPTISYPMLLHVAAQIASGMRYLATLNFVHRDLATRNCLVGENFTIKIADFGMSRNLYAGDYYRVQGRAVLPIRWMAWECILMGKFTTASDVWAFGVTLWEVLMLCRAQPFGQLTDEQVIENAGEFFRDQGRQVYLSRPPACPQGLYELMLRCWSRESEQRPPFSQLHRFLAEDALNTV

[11] = biological target: T1, Mast/stem cell growth factor receptor Kit; test: Inhibition of recombinant C-terminal polyhistidine-tagged human c-KIT expressed in mammalian expression system assessed as residual activity at 1 uM using Tyr 06 peptide as substrate measured after 1hr by FRET based Z'Lyte assay relative to control
BaF3 [12] = test: Inhibition of BCR/ABL p210 fusion protein H369P mutant (unknown origin) expressed in BAF3 cells assessed as growth inhibition measured after 72 hrs by CellTiter-Glo or CCK8 assay; type: cell-based; details: Homo sapiens; method in brief: as §4
BaF3 [13] = test: Inhibition of BCR/ABL p210 fusion protein M356T mutant (unknown origin) expressed in BAF3 cells assessed as growth inhibition measured after 72 hrs by CellTiter-Glo or CCK8 assay; type: cell-based; details: Homo sapiens; method in brief: as §4
[14] = biological target: Macrophage colony-stimulating factor 1 receptor (Homo sapiens, UniProt P07333); test: Inhibition of recombinant His-tagged human CSF1R cytoplasmic domain expressed in baculovirus expression system assessed as residual activity at 1 uM measured after 1 hr by FRET based Z'Lyte assay relative to control
Macrophage colony-stimulating factor 1 receptor, sequence (P07333 whole entry, the tested form may be a part): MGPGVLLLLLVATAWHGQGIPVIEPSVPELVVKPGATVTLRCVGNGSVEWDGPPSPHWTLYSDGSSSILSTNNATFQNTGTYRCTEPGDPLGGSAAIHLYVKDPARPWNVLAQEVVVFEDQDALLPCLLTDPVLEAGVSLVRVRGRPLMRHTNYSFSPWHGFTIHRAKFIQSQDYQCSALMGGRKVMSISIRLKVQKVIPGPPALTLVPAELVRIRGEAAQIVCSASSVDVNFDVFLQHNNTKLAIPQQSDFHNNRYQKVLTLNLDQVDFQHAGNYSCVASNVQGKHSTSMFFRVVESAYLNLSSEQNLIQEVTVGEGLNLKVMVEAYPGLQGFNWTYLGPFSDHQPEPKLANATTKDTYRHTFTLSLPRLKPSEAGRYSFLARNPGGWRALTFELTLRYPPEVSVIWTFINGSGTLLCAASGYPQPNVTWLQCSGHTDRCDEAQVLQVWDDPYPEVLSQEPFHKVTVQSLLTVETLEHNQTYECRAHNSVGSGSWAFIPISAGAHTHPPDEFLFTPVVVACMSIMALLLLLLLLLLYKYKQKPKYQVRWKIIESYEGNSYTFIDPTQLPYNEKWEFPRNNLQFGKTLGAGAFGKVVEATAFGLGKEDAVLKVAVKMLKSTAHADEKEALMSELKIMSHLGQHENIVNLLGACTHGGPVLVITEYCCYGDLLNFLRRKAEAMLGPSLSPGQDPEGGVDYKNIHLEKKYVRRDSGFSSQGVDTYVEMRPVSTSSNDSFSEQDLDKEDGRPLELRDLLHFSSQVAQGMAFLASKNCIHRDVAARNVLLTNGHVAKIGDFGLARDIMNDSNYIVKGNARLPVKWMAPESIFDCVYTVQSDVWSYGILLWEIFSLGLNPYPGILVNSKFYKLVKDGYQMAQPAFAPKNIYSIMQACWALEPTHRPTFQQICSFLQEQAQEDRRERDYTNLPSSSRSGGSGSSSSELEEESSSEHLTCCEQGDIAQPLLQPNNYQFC

[15] = biological target: Tyrosine-protein kinase Blk (Homo sapiens, UniProt P51451); test: Inhibition of full length recombinant His-tagged human BLK cytoplasmic domain expressed in baculovirus expression system measured after 1 hr by FRET based Z'Lyte assay
Tyrosine-protein kinase Blk, sequence (P51451 whole entry, the tested form may be a part): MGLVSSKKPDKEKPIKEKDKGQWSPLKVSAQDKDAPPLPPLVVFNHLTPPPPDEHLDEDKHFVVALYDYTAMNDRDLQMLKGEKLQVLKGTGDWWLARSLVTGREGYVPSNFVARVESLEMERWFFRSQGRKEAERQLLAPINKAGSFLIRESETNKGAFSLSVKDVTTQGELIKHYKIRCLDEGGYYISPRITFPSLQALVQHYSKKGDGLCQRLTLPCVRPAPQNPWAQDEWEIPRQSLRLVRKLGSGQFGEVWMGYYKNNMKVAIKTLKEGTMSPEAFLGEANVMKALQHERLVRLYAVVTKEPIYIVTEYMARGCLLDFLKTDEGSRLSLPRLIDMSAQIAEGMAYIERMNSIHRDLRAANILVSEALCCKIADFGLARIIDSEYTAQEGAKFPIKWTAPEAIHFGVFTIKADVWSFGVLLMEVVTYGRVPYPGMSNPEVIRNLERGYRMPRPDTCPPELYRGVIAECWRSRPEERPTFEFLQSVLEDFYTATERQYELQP
Method in brief: (§5)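 Z'-LYTE FRET biochemical kinase assay run by Invitrogen on selected kinases identified from binding profiling; IC50 from dose-response.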

[16] = biological target: Platelet-derived growth factor receptor beta (Homo sapiens, UniProt P09619); test: Inhibition of recombinant His-tagged human PDGFR-beta cytoplasmic domain (558 to 1106 residues) expressed in baculovirus expression system assessed as residual activity at 1 uM by KINOMEscan binding assay relative to control
[17] = system: Mast/stem cell growth factor receptor Kit (Homo sapiens), P10721 [D816V]; test: Inhibition of Tel-fused c-KIT D816V mutant (unknown origin) expressed in BAF3 cells assessed as growth inhibition measured after 72 hrs by CellTiter-Glo or CCK8 assay; type: cell-based; method in brief: as §4
Mast/stem cell growth factor receptor Kit (Homo sapiens), P10721 [D816V], sequence (P10721 whole entry D816V, the tested form may be a part): as the sequence (P10721 whole entry) above, with D816V counted along it

[18] = biological target: Tyrosine-protein kinase Lck (Homo sapiens, UniProt P06239); test: Inhibition of recombinant C-terminal His-tagged human LCK cytoplasmic domain expressed in baculovirus expression system measured after 1 hr by FRET based Z'Lyte assay; method in brief: as §5
Tyrosine-protein kinase Lck, sequence (P06239 whole entry, the tested form may be a part): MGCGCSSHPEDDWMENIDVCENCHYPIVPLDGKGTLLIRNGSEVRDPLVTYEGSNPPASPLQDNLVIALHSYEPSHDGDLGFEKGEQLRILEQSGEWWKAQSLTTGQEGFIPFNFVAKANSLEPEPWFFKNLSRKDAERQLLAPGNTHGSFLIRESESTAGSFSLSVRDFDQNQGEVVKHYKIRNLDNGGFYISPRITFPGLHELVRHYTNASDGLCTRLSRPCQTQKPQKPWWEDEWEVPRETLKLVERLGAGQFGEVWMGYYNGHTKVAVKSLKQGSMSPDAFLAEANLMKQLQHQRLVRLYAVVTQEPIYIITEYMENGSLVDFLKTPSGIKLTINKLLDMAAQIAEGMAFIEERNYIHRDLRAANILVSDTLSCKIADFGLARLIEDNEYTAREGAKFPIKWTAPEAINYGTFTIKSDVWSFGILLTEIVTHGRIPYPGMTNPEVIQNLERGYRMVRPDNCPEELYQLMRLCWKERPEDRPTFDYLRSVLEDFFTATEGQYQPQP

[19] = biological target: T1, Mast/stem cell growth factor receptor Kit; test: Inhibition of c-KIT mediated signaling pathways assessed as reduction in S6K phosphorylation at T389 in human GIST882 cells at 0.03 to 10 uM measured after 2 hrs by immunoblotting; type: cell-based; method in brief: as §2
[20] = Antiproliferative activity against human KU812 cells measured after 72 hrs by CellTiter-Glo or CCK8 assay; type: functional; details: KU812, 72 h

With `Cc1ccc(NC(=O)c2ccc(CN3CCN(C)CC3)cc2)cc1Nc1nccc(-c2cccnc2)n1` [IMATINIB] as the compound, how does the Activity [1] read?
Its Activity is “Active”.

And the Activity [2]?
Its Activity is “Active”.

And the inhibition [3]?
The inhibition was “Active”.

What about the inhibition [4] of the same compound?
Its inhibition is “Active”.

With `Cc1ccc(C(=O)N2CCC(Oc3cc(NC(=O)c4ccc(CN5CCN(C)CC5)c(C(F)(F)F)c4)ccc3C)CC2)cn1` as the compound, how does the AUC(0-t) [5] read?
The AUC(0-t) was 2420 ng·h/mL.

And the inhibition [6]?
The inhibition was “Active”.

What about the Activity (K562 [7]) of the same compound?
Its Activity is “Active”.

What about the TGI (K562 [8]) of the same compound?
The TGI was “Dose-dependent effect”.

What about the Activity (MEG-01) of the same compound?
The Activity was “Active”.

And the TGI (GISTT1)?
Its TGI is “Dose-dependent effect”.

What about the GI50 [9] of the same compound?
The GI50 was 1840 nM.

And the Activity [10]?
The Activity was 0.35%.

What about the Activity [11] of the same compound?
The Activity was 0.8%.

What about the GI50 (BaF3 [12]) of the same compound?
Its GI50 is 980 nM.

And the GI50 (BaF3 [13])?
The GI50 was 270 nM.

And the Activity [14]?
Its Activity is 0.3%.

And the pIC50 [15]?
Its pIC50 is 7.09.

What about the Activity [16] of the same compound?
Its Activity is 0.3%.

And the GI50 [17]?
The GI50 was 5060 nM.

And the pIC50 [18]?
The pIC50 was 7.92.

What about the inhibition [19] of the same compound?
The inhibition was “Active”.

And the GI50 [20]?
The GI50 was 56 nM.
